In the library only some 2.7% were active in any assay of this set; here they are far more common.
NadD inh: inhibitors of S. aureus NadD, primary screen, biochemical, colorimetric, uHTS. 360,000 compounds, 0.78% hits. purified NadD enzyme, colorimetric absorbance read-out. inhibition, % at 20 µM. Nicotinate-nucleotide adenylyltransferase NadD (Staphylococcus aureus N315); in the data active = inhibition above about 26%
PP1 counter: PP1-alpha phosphatase inhibitors, primary screen, counter-screen for PP5 inhibitor project, biochemical, fluorescence, OMFP substrate, single point; Serine/threonine-protein phosphatase PP1-alpha catalytic subunit (Homo sapiens), P62136; purified PP1alpha; inhibition, % at 6.7 µM; 320,000 compounds, 0.9% hits;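 active = inhibition above the mean inhibition of all tested compounds plus 3 SD, computed separately for each screening campaign, cut at about 15% in these data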
TPT1 inhibitor: Candida albicans TPT1 enzyme inhibitors, primary screen, biochemical, fluorescence polarization | tRNA 2'-phosphotransferase TPT1 (Candida albicans SC5314) | AID 1962, 2009 | recombinant caTPT1, FP RNA substrate dephosphorylation | 300,000 compounds, 0.81% hits | inhibition, % at 5 µM;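 active = inhibition above the mean of all tested compounds plus 3 SD, set per screening campaign, cut at about 24% in these data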;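 note: plate controls were DMSO alone for no effect and ferristatin control at 100 nM for full effect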
CSN deneddyl inh: inhibitors of CSN-mediated cullin deneddylation, primary screen, biochemical, fluorescence polarization, uHTS; Purified CSN, SCF-Nedd8-OG deneddylation; inhibition, % at 12.5 µM; COP9 signalosome complex subunit 5 (Homo sapiens), Q92905; 360,000 compounds, 0.38% hits;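 active = pattern-corrected inhibition above about 35%, with an unprinted fluorescence ratio check between 0.5 and 1.5, limit read from the data, passing the limit was not always enough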;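 note: 0% = enzyme with substrate and 100% = substrate without enzyme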
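Assay system: Purified human Csn5 enzyme expressed in HEK293T cells | Amount: Enzyme 0.24 nM | Measured by: Fluorescence polarization readout | Medium: Tris/NaCl/DTT buffer, pH 7.5 | Compound dosing: One concentration, 12.5 µM, 0.25% DMSO | Times: 90 min incubation of compound, enzyme and substrate at room temperature | Control set: no-enzyme wells high, enzyme-with-substrate wells low | Read-out: % inhibition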
Rpn11 inh: Rpn11 (PSMD14) deubiquitinase inhibitors, primary screen, biochemical, fluorescence polarization, uHTS; human 26S proteasome, Ub4-pepOG fluorescence polarization; 20S core pre-blocked with epoxomicin; inhibition, % at 20 µM; 360,000 compounds, 0.59% hits; AID 588493, 2011;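 active = inhibition at 20 µM, scaled to each plate's controls, above about 33%, limit read from the data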
HNF4A DNA FP: change in binding of human HNF4A to DNA, primary screen, biochemical, fluorescence polarization, FITC-DNA. Hepatocyte nuclear factor 4-alpha (Homo sapiens), P41235. 1 h. activity change, % at 10 µM. 360,000 compounds, 0.3% hits; in the data active = activity change above about 30%, passing the limit was not always enough
Target sequence (P41235 whole entry, looked up): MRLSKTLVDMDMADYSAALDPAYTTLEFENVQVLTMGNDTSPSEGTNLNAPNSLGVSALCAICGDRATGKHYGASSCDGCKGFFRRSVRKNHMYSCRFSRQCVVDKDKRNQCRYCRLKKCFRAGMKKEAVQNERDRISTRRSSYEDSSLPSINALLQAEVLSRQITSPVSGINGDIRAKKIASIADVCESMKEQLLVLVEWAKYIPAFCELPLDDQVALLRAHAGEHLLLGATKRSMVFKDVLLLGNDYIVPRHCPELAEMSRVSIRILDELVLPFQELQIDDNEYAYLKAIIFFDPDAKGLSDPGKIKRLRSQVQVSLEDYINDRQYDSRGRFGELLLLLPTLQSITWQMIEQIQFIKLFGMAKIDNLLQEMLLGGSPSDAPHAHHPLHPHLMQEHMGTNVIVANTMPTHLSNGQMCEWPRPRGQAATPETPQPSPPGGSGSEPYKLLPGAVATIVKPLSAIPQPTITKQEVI
Numbers without * were called inactive; . = no result shown; + = active, no number; ! = a repeat was not active.

SMILES	NadD inh	PP1 counter	TPT1 inhibitor	CSN deneddyl inh	Rpn11 inh	HNF4A DNA FP
Cc1cc(C(=O)COC(=O)CC2Sc3ccccc3NC2=O)c(C)n1-c1ccc(Br)cc1 (centres undefined)	14	17*	-1	-2	5	9
O=C(NCCc1ccccc1)c1ccc2nc(-c3ccco3)c(-c3ccco3)nc2c1	40*	12	3	44	-27	-27
COc1ccc2[nH]c(=O)c(C(c3nnnn3C(C)(C)C)N(Cc3ccco3)CC3CCCO3)cc2c1 (centres undefined)	0	-3	-4	2	-4	0
CN(C)c1cc[n+](CC(=O)c2ccc(-c3ccccc3)cc2)cc1	1	1	0	-2	-2	1
CCN1C(=O)/C(=C/c2cn(-c3ccccc3)nc2-c2cccnc2)SC1=S	10	.	.	23	.	40*
CCCN(CC(=O)Nc1ccccc1OC)C(=O)C1=COCCO1	-1	-2	.	-4	-1	3
CCOC(=O)c1cc(-c2ccco2)nn1-c1ccc(C)cc1	0	-2	9	1	25	5
COc1ccc(NC(=O)Nc2nnc(CC(=O)NCc3ccccc3)s2)cc1	5	16*	-3	-1	-6	-1
Cc1ccc(N(C(=O)Nc2ccccc2)C2=NCC(C)S2)cc1 (centres undefined)	-2	0	-1	0	-1	33*
CCCCN(C=O)c1c(CC)nc2ccc(C(=O)NCCOc3ccc(OC)cc3)cn12	5	.	.	-5	5	5
Cc1ccc(-n2c(-c3ccc(Br)cc3)c[n+]3c2CCc2ccc4cccnc4c2-3)cc1	4	25*	-1	2	-68	1
COc1ccc(-n2c(SCC(=O)Nc3ccccc3)nc(O)cc2=O)cc1	5	8	-1	1	5	2
COc1cccc(NC(=O)CCN2C(=O)C3CC=CCC3C2=O)c1 (centres undefined)	-6	-3	-3	-8	0	4
CC(C)(c1ccccc1)c1ccc(OCC(O)CNC2CCN(Cc3ccccc3)CC2)cc1 (centres undefined)	8	16*	-4	4	14	-1
C(=C\c1ccccc1)/C=N/Nc1nc2ccccc2[nH]1	-2	16*	-2	2	3	0
CCn1c(C)cc(/C=C2/NC(=O)N(CC(=O)Nc3cccc(C)c3)C2=O)c1C	33*	11	8	3	3	1
CCCCCCCC1CC(CSc2ncn[nH]2)OC1=O (centres undefined)	-2	-3	-13	54*	-5	0
O=C(Nc1ncn[nH]1)c1ccc(Cl)c(S(=O)(=O)Nc2ccc(Cl)cc2)c1	7	17*	-2	-15	0	-3
CC(C)C1C(=O)CC(c2ccccc2)NC1c1ccccc1 (centres undefined)	-4	1	-3	1	1	38*
CCOc1ccc(S(=O)(=O)NCc2cccnc2)cc1NC(=O)c1ccccc1	6	.	.	1	7	-1
Cc1ccc(C(=O)C[n+]2ccc(Cc3ccccc3)cc2)cc1	-5	8	0	-2	2	1
COCCNC(=O)C1(C)CCCN(C(=O)c2cc(C)on2)C1 (centres undefined)	-1	.	.	1	2	-2
COc1ccc(N2CCN(C(=O)CSc3ccc([N+](=O)[O-])cc3)CC2)cc1	2	-1	0	4	-3	-1
Cc1csc(SCC(=O)Nc2cccc(S(=O)(=O)N3CCCC3)c2)n1	-1	0	2	106*	-5	-3
N#Cc1c(NC(=O)c2ccccc2Cl)n(Cc2ccccc2)c2nc3ccccc3nc12	32*	22*	17	74*	55*	73*
SMILES	NadD inh	PP1 counter	TPT1 inhibitor	CSN deneddyl inh	Rpn11 inh	HNF4A DNA FP
Cc1cc(=O)n2[nH]c(Nc3cccc(Cl)c3)nc2n1	-6	-3	-1	103	-2	3
Cc1cc(C)c[n+](-c2nc3ccccc3nc2C(=C=[N-])C#N)c1	3	-2	1	33	15	44*!
CCN1C(=O)c2cccc3c(NS(=O)(=O)c4ccc(NC(C)=O)cc4)ccc1c23	-4	-5	-2	-4	-2	-5
Cc1nnc(N2CCC(C(=O)N3CCCCCC3)CC2)c2nn(-c3ccc(Cl)cc3)c(C)c12	4	6	-2	-1	-3	1
C#CCOCCOCCOCCNc1nc(N2CCN(C(=O)CCCCCCCCCCNC(=O)[C@H](CCCCN)n3cc(C)nn3)CC2)nc(N2CCN(C(=O)CCCCCCCCCCNC(=O)[C@H](CCCCN)n3cc(CCCC(=O)O)nn3)CC2)n1	14	2	-5	14	-23	38*
Nc1c(Cl)ncnc1Nc1ccc(C(=O)O)cc1	0	.	.	9	-1	-4
Cc1ccc(NC(=O)CN2C(=O)NC(C)(C)C2=O)cc1S(=O)(=O)N1CCCCCC1	-4	.	.	0	2	33*
CCN(C(=O)COC(=O)c1ccc(C=O)cc1)c1c(N)n(Cc2ccccc2)c(=O)[nH]c1=O	0	4	.	0	9	3
O=C(CCCN1C(=O)/C(=C\c2cccs2)SC1=S)Nc1ccccc1O	-3	.	.	-3	4	8
COc1ccc(O)c(/C=N/NC(=O)c2ccc(CSc3nc(C)cc(C)n3)cc2)c1	34*	8	2	3	0	-4
O=C(O)c1ccc(/C=N/NC(=O)c2cc3c(ccc4ccccc43)o2)cc1	7	0	-2	11	4	-5
Cc1c(C(=O)Nc2ccccc2N2CCN(C)CC2)oc2ccc(F)cc12	-4	.	.	-1	-2	5
Cc1cc(C)c(C(=O)OCC(=O)Nc2cccc(S(=O)(=O)N3CCCCC3)c2)c(C)c1	-3	0	2	+	-1	-4
